Experimental data of several laboratories.
Compare with care: the assays were run in different laboratories.
Effect on: cell growth or viability

SMILES | cell line | technique | time | IC50 [µM]
CC(C)C[C@H](NC(=O)[C@H](CO)NC(=O)[C@H](CO)NC(=O)CNC(=O)[C@@H]1CCCN1C(=O)[C@H](Cc1ccc(O)cc1)NC(=O)[C@H](CC(C)C)NC(=O)[C@H](CO)NC(=O)[C@H](CS)NC(=O)[C@H](CC(C)C)NC(=O)[C@@H](N)CC(C)C)C(=O)O | NCI-H1975 | MTT | 72 h | > 100
N.N.[Cl][Pt][Cl] | KARPAS-422 | ATP luminescence | 72 h | 7.16
[C-]#[O+].[C-]#[O+].[C-]#[O+].[C-]#[O+].[C-]#[O+].[C-]#[O+].[C-]#[O+].[C-]#[O+].[C-]#[O+].[C-]#[O+].[Mn].[Mn] | HEK293 | MTT | 48 h | 5.44
Cc1ncsc1-c1ccc([C@H](C)NC(=O)[C@@H]2C[C@@H](O)CN2C(=O)[C@@H](c2cc(N3CCC(CN4CCC(OC5CC(Oc6cc(N7C8CCC7CN(c7cc(-c9ccccc9O)nnc7N)C8)ccn6)C5)CC4)CC3)no2)C(C)C)cc1 (some centres unmarked) | HCC515 | ATP luminescence | 7 days | 0.0529
CC[C@H](C)[C@H](NC(=O)[C@H](CO)NC(=O)[C@H](CO)NC(=O)[C@H](Cc1ccccc1)NC(=O)CN)C(=O)N[C@@H](Cc1ccccc1)C(=O)N[C@@H](CCCCNC(=N)N)C(=O)NCC(=O)N[C@H](C(=O)N[C@@H](C)C(=O)N[C@@H](CCCCNC(=N)N)C(=O)N[C@@H](Cc1ccccc1)C(=O)N[C@@H](C)C(=O)N[C@@H](CO)C(=O)N[C@@H](CCCCNC(=N)N)C(=O)NCC(=O)N[C@@H](CC(C)C)C(=O)NCC(=O)N[C@@H](CCCCNC(=N)N)C(N)=O)C(C)C | HEK293 | MTT |  | > 100
N.N.[Cl][Pt][Cl] | HEK293 | MTT | 48 h | 17.6
C[C@H](NC(=O)[C@H](Cc1c[nH]c2ccccc12)NC(=O)CNC(=O)[C@H](CCCNC(=N)N)NC(=O)[C@H](Cc1c[nH]c2ccccc12)NC(=O)[C@H](Cc1c[nH]c2ccccc12)NC(=O)[C@H](CO)NC(=O)[C@H](CO)NC(=O)[C@H](Cc1c[nH]c2ccccc12)NC(=O)CN)C(=O)N[C@@H](CCCCN)C(=O)N[C@@H](Cc1c[nH]c2ccccc12)C(=O)N[C@@H](C)C(=O)N[C@@H](CO)C(=O)N[C@@H](CCCCN)C(=O)NCC(=O)N[C@@H](Cc1c[nH]c2ccccc12)C(=O)NCC(=O)N[C@@H](CCCCN)C(N)=O | HEK293 | MTT |  | 34.1
CC[C@H](C)[C@H](NC(=O)CN)C(=O)NCC(=O)N[C@@H](C)C(=O)N[C@H](C(=O)N[C@@H](CC(C)C)C(=O)N[C@@H](CCCCN)C(=O)N[C@H](C(=O)N[C@@H](CC(C)C)C(=O)N[C@H](C(=O)N[C@H](C(=O)NCC(=O)N[C@@H](CC(C)C)C(=O)N1CCC[C@H]1C(=O)N[C@@H](C)C(=O)N[C@@H](CC(C)C)C(=O)N[C@H](C(=O)N[C@@H](CO)C(=O)N[C@@H](Cc1c[nH]c2ccccc12)C(=O)N[C@H](C(=O)N[C@@H](CCCCN)C(=O)N[C@@H](CCCNC(=N)N)C(=O)N[C@@H](CCCCN)C(=O)N[C@@H](CCCNC(=N)N)C(=O)N[C@@H](CCC(N)=O)C(=O)N[C@@H](CCC(N)=O)C(N)=O)[C@@H](C)CC)[C@@H](C)CC)[C@@H](C)O)[C@@H](C)O)C(C)C)C(C)C | HEK293 | MTT | 24 h | 4.66
